# This is a sample that favours compounds with a hit; in the whole collection about 2.9% have one here.
# ATG4B inhibitor: blocks human ATG4B protease cleavage of LC3 substrate. Q9Y4P1. ATG4B cleavage of LC3-PLA2, NBD-HPC fluorescence, 1 h. inhibition, % at 8.33 µM. 0.51% of 340,000 active. AID 504462; in the data active means inhibition above about 40%
# Dynein transport: blocks dynein driven cargo transport along microtubules; 3617.4 mouse cells, GR-EGFP nuclear translocation imaging; test concentration mostly 20 µM; stimulated with dexamethasone, 1 µM; stronger effect = lower value; z-score, hits read low; 0.47% of 220,000 active;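 active means plate z-score of nuclear minus cytoplasmic receptor signal below a set negative limit, without overly bright fluorescence or cell loss, cut at about -3.5 in these data, passing the limit was not always enough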;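 further: z-score of nuclear minus cytoplasmic ring GR-EGFP intensity difference per well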
#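 Buffer or medium: Induction medium lacking tetracycline, stripped serum | Also added: Dexamethasone agonist, 1.0 µM final, for 30 min | Timing: 48 h induction, 1 h compound, 30 min dex at 37 °C | Detection: Formaldehyde fixation, Hoechst nuclear stain, 10x automated fluorescence imaging | Measure: Nuclear versus cytoplasmic GR-EGFP signal, averaged per well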
# MEKK3 PB1 HTS: MEKK3-MEK5 PB1 interaction, increase or decrease; Q99759; bead-based flow cytometry, Alexa488-MEK5 binding to MEKK3; actives lie on both sides; 0 = blocked by unlabeled MEK5, 100 = vehicle; binding response (% of control), % at 10 µM; 1.4% of 290,000 active; AID 1529;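 active means binding response more than 3 SD above or below the average of its plate-row segment, actives on both sides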;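 further: Alexa488 bead fluorescence after subtracting the streptavidin-only scavenger bead signal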
# MEKK2 WT-MEK5: raises or lowers MEK5 binding to wildtype human MEKK2 PB1 domain; bead flow cytometry, Alexa488-MEK5 binding to MEKK2 WT; actives lie on both sides; binding response (% of control), % at 10 µM; 1.1% of 290,000 active; in the data active means binding response below about 67% or above about 130%
# B2AR ag: activates human beta-2 adrenergic receptor causing internalization; Am2.2-beta2AR cells, FAP receptor internalization, flow cytometry; response, % (test concentration not listed); 0.43% of 340,000 active; AID 504454;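 active means response above a set limit, near 3 SD of response in nonfluorescent compounds, cut at about 42% in these data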
# Target sequence (P07550 whole entry, looked up): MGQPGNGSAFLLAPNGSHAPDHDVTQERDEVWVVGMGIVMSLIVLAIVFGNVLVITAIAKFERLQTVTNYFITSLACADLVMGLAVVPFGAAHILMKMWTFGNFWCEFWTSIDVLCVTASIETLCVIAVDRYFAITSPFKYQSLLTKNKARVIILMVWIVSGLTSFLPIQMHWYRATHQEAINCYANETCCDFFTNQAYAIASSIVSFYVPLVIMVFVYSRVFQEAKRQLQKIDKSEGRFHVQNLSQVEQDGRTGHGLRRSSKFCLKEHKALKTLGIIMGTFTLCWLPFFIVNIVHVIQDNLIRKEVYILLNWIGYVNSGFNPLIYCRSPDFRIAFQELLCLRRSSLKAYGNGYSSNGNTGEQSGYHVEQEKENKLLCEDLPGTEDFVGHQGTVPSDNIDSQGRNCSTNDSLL
# MEKK2 mut-MEK5: signal of MEK5 binding to mutant human MEKK2 PB1 domain. percent response, % at 10 µM. 0.35% of 290,000 active. bead flow cytometry, Alexa488-MEK5 binding to MEKK2 mutant. AID 1530; in the data active means percent response above about 24%, passing the limit was not always enough
# MEKK2wt confirm: raises or lowers MEK5 binding to wildtype human MEKK2, retest | shares compounds with MEKK3 PB1 HTS | bead flow cytometry, Alexa488-MEK5 binding to MEKK2 WT; actives lie on both sides | binding response (% of control), % at 10 µM | 2.4% of 5,900 active; in the data active means binding response below about 16% or above about 210%; inactive means in between
# MEKK2mut confirm: signal of MEK5 binding to mutant human MEKK2, retest | 2% of 5,900 active | percent response, % at 10 µM | shares compounds with MEKK3 PB1 HTS | bead flow cytometry, Alexa488-MEK5 binding to MEKK2 mutant; in the data active means percent response mostly above about 71%, no sharp cut-off; inactive means mostly below about 38%;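 further: higher means compound restores mutant binding toward wildtype level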
# MEKK3 confirm: MEKK3-MEK5 PB1 inhibition, single concentration confirmation; shares compounds with MEKK3 PB1 HTS; bead flow cytometry, Alexa488-MEK5 binding to MEKK3; stronger effect = lower value; binding response (% of control), % at 10 µM; 1.8% of 5,900 active; AID 1894;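 active means binding response below 72% of control, or above a set upper limit, though filed actives all read lower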;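 further: 100% = DMSO only wells and 0% = binding blocked by excess unlabeled MEK5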
# Active calls of the source: *; nt = not tested or not shown; [ ] = dose if it differs, or a comment.
SMILES,ATG4B inhibitor,Dynein transport,MEKK3 PB1 HTS,MEKK2 WT-MEK5,B2AR ag,MEKK2 mut-MEK5,MEKK2wt confirm,MEKK2mut confirm,MEKK3 confirm
CN1CCN(Cc2ccc(Sc3ccc(Cl)cc3)c([N+](=O)[O-])c2)CC1,13,1.8,107,157*,-6,27,122,8,102
Cc1nc(C)c(CCNC(=O)c2ccc(C(F)(F)F)cc2)s1,-3,0.38,138*,106,0,1,102,3,105
COc1cc(/C=N/N2CCOCC2)ccc1OC(=O)c1ccco1,2,0.71,49*[inhibitor],52,0,-17,95,-7,98
CCc1ccc(-c2nc(CN3CCC(C(=O)NCc4ccccc4OC)CC3)c(C)o2)cc1,6,-0.5,104,156*,-1,16,114,3,104
COc1ccc(S(=O)(=O)NCc2cccs2)cc1,-6,0.9,100,99,-2,1,nt,nt,nt
CC1(c2ccc3c(c2)OCCCO3)NC(=O)N(CC(=O)Nc2cccc(C#N)c2)C1=O (stereo not drawn),-5,nt,nt,nt,-6,nt,nt,nt,nt
COc1ccc(-n2nnnc2SCC(=O)Nc2c(C)n[nH]c2C)cc1,-7,nt,nt,nt,6,nt,nt,nt,nt
COc1ccc2c(c1)nc(SCC(=O)C(C)(C)C)n2C,-10,0.73,102,105,3,6,nt,nt,nt
COC(CNC(=O)c1cc(Sc2nnc(C)s2)nc2ccccc12)OC,34,-0.49,116,104,-1,0,nt,nt,nt
COc1ccc(-c2oc3cc(O)c(OC)c(O)c3c(=O)c2OC)cc1O,3,nt,nt,nt,22,nt,nt,nt,nt
N#Cc1c(NC(=O)CSc2nc(-c3ccco3)cc(C(F)(F)F)n2)sc2c1CCCC2,-8,1.9,99,98,-3,-5,nt,nt,nt
COc1ccc(N2CCN(C(=O)Cn3cnc4c(cnn4-c4ccc(C)cc4)c3=O)CC2)cc1,-1,2.6,129*,116,1,1,105,-5,100
CCc1cccc(C)c1NC(=S)NCc1ccc2c(c1)cc(C)n2C,13,-0.21,84,72*[inhibitor],-2,-3,104,5,105
O=C(C[C@@H]1C/C=C\C[C@H](Cc2ccc(F)cc2)C(=O)OC[C@@H](Cc2c[nH]c3ccccc23)NC1=O)NCCO,-5,nt,nt,nt,6,nt,nt,nt,nt
O=C(CNC(=O)N1CC(=O)Nc2ccccc21)NCCc1cccc(F)c1,-1,nt,95,93,4,-12,nt,nt,nt
CC(=O)Nc1cccc2c1C(=O)N(c1cccc(OC(C)=O)c1)C2=O,2,-0.77,83,79,0,-14,nt,nt,nt
CCn1c(CNC(=O)c2cccs2)nnc1SCC(=O)Nc1ccc(Cl)cc1,-10,-0.65,128*,110,-3,0,97,-5,95
COC(=O)c1cc(C#N)c(OC(C)C)nc1C,-2,-0.37,142*,123,7,7,98,-3,97
O=c1[nH]n2c(=O)c3c([nH]c2c1N=Nc1cccc(Cl)c1)CCCC3,-6,1.2,48*[inhibitor],58,-2,4,106,7,104
O=C(Cc1ccccc1)NN1CCCCC1,4,nt,94,93,-1,-2,nt,nt,nt
CCN(CC)CC(O)Cn1c(C)c(-c2ccccc2)c2cc([N+](=O)[O-])ccc21 (stereo not drawn),6,nt,110,174*,32,30*,165,43,111

# Screening data: PubChem, several laboratories
